Screens: PubChem BioAssay, several laboratories
This is a sample that favours compounds with a hit; in the whole collection about 2.5% have one here.
Bfl-1 A1 inh: caspase 3/7 activation in MEF A1-2A-BIM cells, primary screen, A1 inhibitor project, cell-based, luminescence, HTS; Caspase-Glo 3/7 luminescence, 3 h; percent of clofoctol response, vehicle zero; caspase activation, % (no concentration beside the values); 330,000 tested, 0.066% active; AID 2462, 2010;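 active = over half of replicate activation scores above 10%, or exactly half above 10 with the replicate mean above 10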
Granule exo inh: LAMP-1 surface exposure blockers, TALL-104 cells – cell-based, flow cytometry, MLPCN library, primary screen; TALL-104 LAMP-1 surface exposure; cells stimulated with thapsigargin and PMA; inhibition, % at 10 µM; 360,000 tested, 0.66% active; AID 651702, 2012;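 active = inhibition above about 55%, limit read from the data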
sPLA2-III inh: human group III sPLA2 inhibitors, primary screen, biochemical, QFRET, BODIPY PC-A2 liposome substrate; Group 3 secretory phospholipase A2 (Homo sapiens), Q9NZ20; QFRET BODIPY PC-A2 liposome hydrolysis, fluorescence; 370,000 tested, 0.56% active; inhibition, % at 12.2 µM;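 active = inhibition above mean plus 3 SD of compounds lying within the high and low control bounds, cut at about 19% in these data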;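 note: 0% = median of test compound wells and 100% = no enzyme DMSO wells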
Target sequence (Q9NZ20 whole entry, looked up): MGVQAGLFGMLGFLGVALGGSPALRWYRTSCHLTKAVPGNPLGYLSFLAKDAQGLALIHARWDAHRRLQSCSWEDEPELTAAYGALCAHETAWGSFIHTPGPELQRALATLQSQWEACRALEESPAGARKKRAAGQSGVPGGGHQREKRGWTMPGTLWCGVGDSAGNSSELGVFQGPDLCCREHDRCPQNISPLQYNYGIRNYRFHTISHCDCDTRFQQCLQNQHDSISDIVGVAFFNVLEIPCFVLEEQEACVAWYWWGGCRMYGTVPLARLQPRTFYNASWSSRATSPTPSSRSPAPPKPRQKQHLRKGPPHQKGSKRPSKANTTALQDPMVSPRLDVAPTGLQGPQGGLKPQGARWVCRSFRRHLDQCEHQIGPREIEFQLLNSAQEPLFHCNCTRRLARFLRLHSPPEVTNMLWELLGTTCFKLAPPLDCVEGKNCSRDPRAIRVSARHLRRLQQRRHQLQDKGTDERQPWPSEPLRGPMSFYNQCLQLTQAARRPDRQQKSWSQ
NTR1 agonist: agonists of human NTR1, primary screen, imaging, U2OS cells, beta-arrestin-GFP, high content | activation, % at 20 µM | AID 493036, 2011 | NTR1-U2OS beta-arrestin-GFP spot imaging, agonist mode | Neurotensin receptor type 1 (Homo sapiens), P30989 | 330,000 tested, 0.17% active;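 active = activation at or above 40% of the spot to cytoplasm intensity ratio, with at least 20 cells analyzed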;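 note: 0% = DMSO without peptide and 100% = 100 nM NTR1 peptide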
MC4R ag barr: MC4R agonists recruiting beta-arrestin, primary screen, cell-based, luminescence, agonist arm of biased-ligand search | Melanocortin receptor 4 (Homo sapiens), P32245 | U2OS MC4R beta-arrestin complementation; percent of melanotan II response, DMSO zero | activation, % at 8.9 µM | 360,000 tested, 0.98% active | AID 540308, 2011;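 active = activation above a per-plate cutoff, the mean activation of sample wells on that plate plus 3 SD, cut at about 8% in these data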
MC4R antag cAMP: MC4R antagonists of cAMP signaling, primary screen, cell-based, TR-FRET, antagonist arm of biased-ligand search; Melanocortin receptor 4 (Homo sapiens), P32245; MC4R-expressing cells, MTII-stimulated cAMP, LANCE TR-FRET; 360,000 tested, 0.48% active; inhibition, % at 6.5 µM; AID 540295, 2011;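 active = inhibition above its plate's cutoff, the mean of tested wells on that plate plus 3 SD, cut at about 29% in these data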;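 note: 0% = Melanotan II alone and 100% = Melanotan II plus saturating MCL0020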
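Assay system: U2OS cells stably expressing human melanocortin 4 receptor (MC4R) / Dosing: 6.5 µM / Timing: compound 30 min, challenge 1 h, detection 1 h / Measured by: Eu-cAMP/anti-cAMP TR-FRET, emission 671 nm / Replicates: singlicate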
MC4R barr ag: MC4R beta-arrestin agonists, retest, confirmation, cell-based, luminescence, U2OS; shares compounds with MC4R ag barr; U2OS MC4R beta-arrestin recruitment; scaled DMSO 0%, Melanotan II 100%; activation, % at 8.9 µM; 2,400 tested, 31% active; AID 602192, 2012;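 active = mean activation across replicates above the hit cutoff set in the earlier primary screen, cut at about 8% in these data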
MOR DOR agonist: agonists of MOR-DOR heterodimerization, counter-screen for MC4R biased agonist project, cell-based, luminescence. U2OS PathHunter beta-arrestin, beta-gal luminescence; percent of deltorphin B response, DMSO zero. activation, % at 9.2 µM. 2,400 tested, 5.8% active. AID 602194, 2012. shares compounds with MC4R ag barr;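 active = mean activation across replicates exceeds the hit threshold derived in the earlier primary screen, cut at about 18% in these data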;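 note: 100% = deltorphin B at 0.9 µM final and 0% = DMSO alone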
* = called active by the depositor; . = not tested or not shown.

SMILES	Bfl-1 A1 inh	Granule exo inh	sPLA2-III inh	NTR1 agonist	MC4R ag barr	MC4R antag cAMP	MC4R barr ag	MOR DOR agonist
CC1CCCCN1S(=O)(=O)c1ccc(S(=O)(=O)N2CCN(c3ccccc3)CC2)cc1 (stereo unspecified)	0	0	2	9	9.8*	2	15*	4
CCOc1ccc(C(=O)NC(=S)Nc2ccc(NC(=O)CC)cc2)cc1[N+](=O)[O-]	-1	4	5	0	-1	20	.	.
N#Cc1ccc(-c2cccnc2)nc1SCc1ccc(Cl)cc1Cl	0	0	4	10	18*	-14	6	4
COC(=O)c1sccc1NC(=O)COc1ccc(F)cc1Cl	-7	1	-1	12	10*	13	2	3
Cc1ccc(C(=O)Nc2oc(-c3ccccc3)cc2C#N)cc1	0	1	-14	3	12*	5	4	4
COC(=O)[C@]12C[C@H](CC(=O)NCc3ccc(C)o3)C(=O)N(CCC3=CCCCC3)C1=C[C@H](COCc1ccccc1)O[C@@H]2C	.	.	-16	.	.	.	.	.
COc1cc(/C=N/NC(=O)CSc2cc(C)c(Br)cc2C)ccc1O	1	3	-30	8	1	-7	.	.
CC(=O)c1nn(-c2ccccc2)cc1C(=O)c1cccc(Br)c1	0	-6	-1	-2	9.8*	0	12*	5
COc1cccc(/C=C/C(=O)N(C)CC(=O)Nc2ccc(Cl)c(C(F)(F)F)c2)c1	0	7	-11	1	12*	-3	1	6
Cc1cc2c(cc1S(=O)(=O)N1CCN(c3cccc(C(F)(F)F)c3)CC1)OCC(=O)N2	.	-2	-5	9	8	6	.	.
COC(=O)[C@]12C[C@H](CC(=O)NCCC(C)C)C(=O)N(CCc3ccc(OC)c(OC)c3)C1=C[C@H](COCc1ccccc1)O[C@@H]2C	.	.	-11	.	.	.	.	.
CN(CCO)c1ccc2c(c1)Oc1ccccc1CN(Cc1cn(Cc3ccc(F)cc3)nn1)S2(=O)=O	.	.	4	.	.	.	.	.
Cc1cc(C(=O)Nc2sc3c(c2C#N)CCCCC3)cs1	-7	8	.	13	14*	9	-2	3
O=C(Nc1ccccc1)C1C2CCCCC21 (stereo unspecified)	0	-4	-4	-1	0	-1	.	.
O=C(Oc1ccc(-c2cnc3ccccc3n2)cc1)c1ccco1	-6	0	0	0	18*	-8	-3	3
O=C(c1ccc(COc2ccc3ccccc3c2)o1)N1N=C(C(F)F)CC1(O)C(F)F (stereo unspecified)	3	1	.	26	30*	-4	16*	6
CC1CC(C)CN(C(=S)Nc2ccc3nc4n(c(=O)c3c2)CCCCC4)C1 (stereo unspecified)	-1	3	11	9	1	11	.	.
COc1cccc(-c2ccc(CC[C@H]3O[C@H]4CC[C@@H](CO)O[C@H]4C[C@H]3NS(C)(=O)=O)cc2)c1	.	.	-23	.	.	.	.	.
CCC[C@H]1[C@@H](OC(=O)NCCc2ccccc2)CC[C@@]23CCCN2C(=O)CCC[C@@H]13	.	.	7	.	.	.	.	.
Cc1cc(OCC(=O)NCCCN2CCOCC2)c2c(C)cc(=O)oc2c1	0	-1	4	1	-1	8	.	.
COc1cc(OC)cc(-c2c(-c3cccs3)c3cc(-c4ccc(C(N)=O)cc4)ccc3n2C)c1	-2	-1	4	11	16*	14	11*	4
CCC1CN(C(=O)Nc2ccc(C)cc2)c2cc(C)ccc2O1 (stereo unspecified)	1	0	2	5	11*	23	-2	4
O=C(/C(=N/N=C/c1ccc(O)c(O)c1)c1ccccc1)c1ccccc1	1	0	-10	6	10*	17	3	11
CC(=O)c1cccc(Oc2ncccn2)c1	0	-4	4	1	1	12	.	.
O=C(CC1CCCC1)N1CC[C@H]2[C@H](CCCN2Cc2cc(F)cc(F)c2)C1	.	.	-3	.	.	.	.	.
SMILES	Bfl-1 A1 inh	Granule exo inh	sPLA2-III inh	NTR1 agonist	MC4R ag barr	MC4R antag cAMP	MC4R barr ag	MOR DOR agonist
COc1ccccc1CNc1nc(NCc2ccccc2OC)c2sccc2n1	.	-2	-1	.	-3	-15	.	.
O=C(Nc1nc2c(F)cccc2s1)C1CC1	-3	0	8	0	0	4	.	.
O=C(Cn1cc(C(F)(F)F)ccc1=O)N/N=C/c1ccc(Cl)c(Cl)c1	1	3	-4	0	13*	19	-1	9
C=CCn1c(=NC(=O)c2cc(Cl)sc2Cl)sc2cc(S(N)(=O)=O)ccc21	0	9	-28	1	14*	14	4	2
Cc1cccc(C)c1OCC(=O)Nc1ccc2c(c1)C(=O)NC2=O	0	1	2	2	-2	9	.	.
C#CCN1C(=O)S/C(=C\c2ccc(N3CCOCC3)cc2C)C1=O	0	-2	5	-1	11*	6	-3	3
CC(C)(C)c1ccc(C(=O)NNC(=O)c2ccncc2)cc1	0	0	-10	-1	-1	1	.	.
Oc1ccc(N2CCN(c3ncnc4sc(-c5ccccc5)cc34)CC2)cc1	.	1	-4	.	48*	4	34*	12
O=C1OC(c2ccccc2)(c2ccc(O)cc2)c2ccccc21 (stereo unspecified)	.	16	-39	.	55*	4	48*	4
NC(=O)c1ccsc1NC(=O)c1ccc(S(=O)(=O)N2CCCC2)cc1	-4	-3	-5	-2	0	4	.	.
O=C(OCC#CCSc1nnc(-c2cccc3ccccc23)o1)c1cccc(C(F)(F)F)c1	.	.	3	.	.	.	.	.
CC(=O)Nc1cc(-c2ccc(N(C)C)cc2)cn2c(-c3ccc(F)c(Cl)c3)cnc12	.	9	2	.	71*	2	200*	10
